From PubChem
The sample as a whole holds a higher share of hits than the screen did.
T cruzi growth-1 – blocks T. cruzi growth in NIH3T3 culture. hit rate 5.9% among 77,000. inhibition, % at 8.34 µM. T. cruzi beta-gal in NIH3T3, GalScreen luminescence, 90 h;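 active = mean inhibition above about 93%, with at least 55% of replicates each passing it, limit read from the data, passing the limit was not always enough; inconclusive = only one of those two conditions holds; inactive = neither condition holds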
IDH1 mut inh – inhibitors of human IDH1 R132H. inhibition, % at 10 µM. IDH1 R132H reductase, diaphorase/resazurin fluorescence, 60 min. hit rate 0.18% among 70,000; in the data active = inhibition above about 34%; inconclusive = no clear call, values can overlap the other calls; inactive = below about 11%;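 also: 0% = DMSO and 100% = no enzyme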
Target sequence (O75874 whole entry R132H): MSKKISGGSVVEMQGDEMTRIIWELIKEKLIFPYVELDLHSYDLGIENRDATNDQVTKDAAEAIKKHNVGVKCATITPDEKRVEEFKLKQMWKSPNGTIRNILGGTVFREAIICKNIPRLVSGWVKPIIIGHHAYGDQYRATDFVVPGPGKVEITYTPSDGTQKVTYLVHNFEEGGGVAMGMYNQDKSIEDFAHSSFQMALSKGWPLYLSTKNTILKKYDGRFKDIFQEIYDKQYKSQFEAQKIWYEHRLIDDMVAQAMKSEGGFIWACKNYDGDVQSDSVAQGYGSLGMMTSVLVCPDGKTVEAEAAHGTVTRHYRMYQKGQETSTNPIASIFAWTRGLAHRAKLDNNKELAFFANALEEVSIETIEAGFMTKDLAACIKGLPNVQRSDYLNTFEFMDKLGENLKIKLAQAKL
KDM4C inh – inhibitors of human demethylase GASC-1 KDM4C. GST-KDM4C 2-372, H3K9me3 peptide, LANCE TR-FRET. hit rate 0.15% among 96,000. inhibition, % at 12.5 µM;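 active = mean replicate inhibition above about 25%, with at least 55% of replicates also reaching it, limit read from the data, passing the limit was not always enough; inconclusive = only one of those two conditions met; inactive = neither condition met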
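Assay system: GST-GASC-1 enzyme fragment 2-372 | Amount: 10 nM enzyme | Medium: HEPES buffer, pH 7.5, plus ascorbate | Reagent: H3K9me3 peptide substrate, Fe(II), 2-oxoglutarate | Doses: Single-point compound screen | Incubation: 30 min demethylation and 1 h detection at room temperature | Measured by: LANCE TR-FRET, excitation 340 nm, emissions 618 and 671 nm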
T cruzi growth-2 – blocks T. cruzi growth in NIH3T3 host cells. shares compounds with T cruzi growth-1. T. cruzi beta-gal in NIH3T3, GalScreen luminescence, 90 h. inhibition, % at 8.35 µM. hit rate 72% among 5,600. AID 651739;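 active = mean replicate inhibition above about 95% and at least 55% of replicates individually reaching it, limit read from the data; inconclusive = only one of the two criteria is met; inactive = neither criterion is met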
T cruzi growth-3 – blocks T. cruzi growth in NIH3T3 host cells | shares compounds with T cruzi growth-1 | T. cruzi beta-gal in NIH3T3, GalScreen luminescence, 90 h | inhibition, % at 2.09 µM | hit rate 21% among 5,600 | AID 651740;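 active = mean inhibition above about 95%, with at least 55% of replicates also reaching it, limit read from the data; inconclusive = meets just one of the two conditions; inactive = meets neither condition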;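 also: plate controls were neutral control median for no effect and positive control median for full effect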
3T3 cytotox – cytotoxicity in mouse NIH/3T3 fibroblasts | hit rate 14% among 5,600 | NIH/3T3 viability, CellTiter-Glo ATP luminescence, 90 h | shares compounds with T cruzi growth-1 | cytotoxicity (signal decrease), % at 8.35 µM | AID 651742;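 active = mean signal decrease across replicates above about 35% based on untreated-well scatter, with enough replicates individually passing, limit read from the data; inconclusive = no rule stated though some were filed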;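 also: 0% = median of neutral control wells and 100% = median of positive control wells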
3T3 cytotox 2 – kills mouse NIH/3T3 fibroblasts | inhibition, % at 24.9 µM | hit rate 56% among 5,600 | shares compounds with T cruzi growth-1 | NIH/3T3 viability, CellTiter-Glo ATP luminescence, 90 h;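 active = mean loss of cell viability signal at or above a set limit, and enough replicates individually reaching it; inconclusive = meets only the mean limit or only the replicate share; inactive = meets neither condition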;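 also: 0% = median of neutral control wells and 100% = median of positive control wells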
* hit, by the source's call; ? = inconclusive; · = not tested or not shown.

SMILES	T cruzi growth-1	IDH1 mut inh	KDM4C inh	T cruzi growth-2	T cruzi growth-3	3T3 cytotox	3T3 cytotox 2
C[C@@H]1CCCCO[C@H](CN(C)C(=O)Nc2ccc(F)cc2)[C@@H](C)CN([C@H](C)CO)C(=O)c2cc(NC(=O)Nc3cccc4ccccc34)ccc2O1	72.4	·	-1.3	·	·	·	·
C/C=C/c1ccc2c(c1)O[C@H](CN(C)C(=O)c1ccccc1)[C@H](C)CN([C@@H](C)CO)S2(=O)=O	·	-0.3	0.4	·	·	·	·
O=C(c1ccc(F)cc1)N1CC(=O)N2[C@H](CO)[C@@H](c3ccc(/C=C/c4ccccc4)cc3)[C@H]2C1	·	·	-1.3	·	·	·	·
COc1cccc(C(=O)NC2(C(F)(F)F)C(=O)N(CC3CCCO3)C3=C2C(=O)CC(C)(C)C3)c1 (stereo unspecified)	·	-0.4	·	·	·	·	·
C[C@@H]1CN([C@@H](C)CO)S(=O)(=O)c2ccc(C3=CCCCC3)cc2O[C@@H]1CN(C)Cc1ccccc1	122.3*	-0.9	-0.4	99.9*	117.0*	27.0	105.6*
C[C@H]1CCCCO[C@H](CN(C)S(=O)(=O)c2ccc(Cl)cc2)[C@@H](C)CN([C@@H](C)CO)C(=O)c2cc(NC(=O)c3ccncc3)ccc2O1	98.2	3.1	-0.2	·	·	·	·
C[C@H](CO)N1C[C@H](C)[C@H](CN(C)C(=O)C2CCC2)Oc2cc(C3=CCCCC3)ccc2S1(=O)=O	34.9	·	-2.7	·	·	·	·
CC1CCN(C(=O)c2ccc3c(=O)nc4c(-c5ccccc5)n[nH]n4c3c2)CC1	·	-0.6	·	·	·	·	·
CC(C)CC#Cc1ccc2c(c1)O[C@H](CN(C)Cc1cncnc1)[C@H](C)CN([C@H](C)CO)S2(=O)=O	22.2	-1.0	-0.4	·	·	·	·
COc1cccc(C#Cc2ccc([C@H]3[C@@H](CO)N(C(=O)C4CCC4)[C@H]3C#N)cc2)c1	86.7	-0.4	-2.7	·	·	·	·
Cc1ccc(S(=O)(=O)N(C)C[C@@H]2Oc3cc(-c4cccc(F)c4)ccc3S(=O)(=O)N([C@@H](C)CO)C[C@H]2C)cc1	123.6*	-2.7	-3.7	101.8*	107.0*	47.8*	55.2*
CNC[C@@H]1Oc2cc(C#Cc3cccc(OC)c3)ccc2S(=O)(=O)N([C@@H](C)CO)C[C@H]1C	91.7	0.3	-0.9	·	·	·	·
N#Cc1c(NC(=O)CSc2nnc3c(n2)[nH]c2ccccc23)sc2c1CCCC2	·	-0.2	·	·	·	·	·
N#Cc1cccc(-c2ccc3c(c2)[C@H]2[C@H](CCN2C(=O)c2ccc4c(c2)OCO4)[C@H](CO)N3)c1	85.7	·	-2.7	·	·	·	·
CO[C@@H]1CN(C)C(=O)c2cc(NC(=O)c3ccccc3F)ccc2OC[C@@H](C)N(C(=O)c2ccccc2F)C[C@H]1C	?	0.2	0.6	86.6	51.2	-0.7	12.3
Cc1cc(C)c(NC(=O)CSc2nc3c(c(-c4ccco4)c2C#N)CCCC3)c(C)c1	·	0.1	·	·	·	·	·
CC(C)C#Cc1ccc([C@@H]2[C@@H](CO)N3CCCCN(C(=O)Nc4ccccc4)C[C@@H]23)cc1	106.2*	·	1.9	111.6*	85.8	18.1	104.6*
C[C@H]1CN([C@@H](C)CO)S(=O)(=O)c2ccc(C3=CCCCC3)cc2O[C@@H]1CN(C)C(=O)Cc1ccncc1	107.0*	13.7	2.8	105.4*	68.4	8.0	11.1
Cc1noc(C)c1NC(=O)N(C)C[C@@H]1Oc2c(cccc2N(C)C)C(=O)N([C@@H](C)CO)C[C@H]1C	2.7	-1.2	1.4	·	·	·	·
N#C[C@@H]1[C@H](c2ccc(-c3ccccc3F)cc2)[C@@H](CO)N1C(=O)c1ccccn1	85.1	·	4.6	·	·	·	·
COc1ccccc1-c1ccc([C@@H]2[C@H]3CN(C(=O)NC4CCCC4)CCCCN3[C@H]2CO)cc1	68.2	·	-0.3	·	·	·	·
COc1ccc(CN(C)C[C@@H]2OCCCC[C@@H](C)Oc3ccc(NC(=O)Nc4cccc5ccccc45)cc3C(=O)N([C@H](C)CO)C[C@H]2C)cc1	87.4	0.3	·	·	·	·	·
C[C@@H]1CCCCO[C@H](CN(C)Cc2ccc(C(F)(F)F)cc2)[C@@H](C)CN([C@H](C)CO)C(=O)c2cc(NS(=O)(=O)c3ccccc3)ccc2O1	?	4.6	1.9	97.3*	-6.8	14.6	49.6*
O=C(NCCCN1CCCC1=O)Nc1ccc(Br)cc1	·	0.2	·	·	·	·	·
CCOC(=O)c1c(NC(=O)c2ccccc2N(C)S(C)(=O)=O)sc2c1CCCC2	·	-0.6	·	·	·	·	·
C[C@H]1CN([C@@H](C)CO)S(=O)(=O)c2ccc(C#CC3CCCC3)cc2O[C@@H]1CN(C)C(=O)Nc1cc(F)ccc1F	·	0.6	2.2	·	·	·	·
COc1ccccc1C#Cc1ccc2c(c1)O[C@@H](CN(C)Cc1cncnc1)[C@@H](C)CN([C@@H](C)CO)S2(=O)=O	66.8	-20.1	-1.6	·	·	·	·
